From ChEMBL document CHEMBL4480428, “Anti-inflammatory Lathyrane Diterpenoids from Euphorbia lathyris” (J Nat Prod, 2019) come the findings set out here.

For data set [1], the system named is RAW264.7. The data set is described as follows: Cytotoxicity against mouse RAW264.7 cells assessed as reduction in cell viability after 24 hrs by CCK8 assay. It counts as cell-based. The following applies: RAW264.7, 24 h. Summed up:
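RAW264.7 macrophages cultured in DMEM with 10% FBS and penicillin/streptomycin at 37 °C, 5% CO2. Cells exposed to compound for 24 h. Viability measured by CCK8 kit following the manufacturer's instructions.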
A general note: Tetrazolium assays rely on reduction of a dye to a coloured formazan, in cell work by metabolically active cells.

The subject of data set [2] is RAW264.7. The data set is described as follows: Anti-inflammatory activity in mouse RAW264.7 cells assessed as inhibition of LPS-induced nitric oxide production preincubated for 3 hrs followed by LPS-stimulation and measured after 24 hrs by Griess assay. Type of data set: functional, cell-based. Summed up: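 Mouse macrophage RAW264.7 cells (ATCC) grown in DMEM with 10% FBS and penicillin/streptomycin at 37 °C, 5% CO2. Seeded at 5000 cells/well and cultured overnight. Medium replaced with compound-containing medium (0−100 μM) for 3 h, then 1 μg/mL LPS added for 24 h. Supernatant mixed 1:1 with Griess reagent for 10 min at room temperature, absorbance read at 540 nm. Nitrite quantified from a standard curve; IC50 taken from inhibition rates across a concentration gradient.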
(Nitrite, measured by Griess reagent, commonly stands in for NO production.)

Data set [3] deals with RAW264.7. The experiment in a line: Cytotoxicity against mouse RAW264.7 cells assessed as reduction in cell viability at 100 uM after 24 hrs by CCK8 assay. It counts as cell-based. The following applies: raw264.7, 24 h. Put shortly: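 Cells were exposed to compound across 0–100 range for 24 h. Viability was then measured by CCK8 assay on the well supernatant, following kit instructions. Comparison was made with cells given 0 μM compound.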

Data set [4] addresses T1, NF-kappa-B inhibitor alpha (Mus musculus) (UniProt Q9Z1E3).
T1 sequence (whole entry): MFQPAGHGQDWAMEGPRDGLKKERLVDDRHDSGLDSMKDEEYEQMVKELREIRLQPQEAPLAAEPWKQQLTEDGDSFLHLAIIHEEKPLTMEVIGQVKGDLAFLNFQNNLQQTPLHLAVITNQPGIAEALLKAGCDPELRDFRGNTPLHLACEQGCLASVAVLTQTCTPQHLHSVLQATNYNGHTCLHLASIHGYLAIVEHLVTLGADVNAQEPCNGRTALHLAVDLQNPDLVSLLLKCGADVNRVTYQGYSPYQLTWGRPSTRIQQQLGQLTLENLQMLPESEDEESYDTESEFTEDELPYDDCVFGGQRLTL
The experiment in a line: Inhibition of IkappaBalpha phosphorylation in LPS-induced mouse RAW264.7 cells assessed as reduction in NFkappaB expression preincubated for 3 hrs followed by LPS-stimulation and measured by Western blot analysis. It counts as cell-based. Summed up:
(§1)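 Cells were pretreated with compound for 3 h before LPS addition. Equal protein by BCA went onto 10% SDS-PAGE and nitrocellulose, probed for iNOS, NF-κB, IκBα and p-IκBα with chemiluminescence detection.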
(In general: In western blotting, separated proteins are transferred to a membrane and probed.)

Data set [5] deals with T1, NF-kappa-B inhibitor alpha (Mus musculus). The data set is described as follows: Inhibition of IkappaBalpha phosphorylation in LPS-stimulated mouse RAW264.7 cells assessed as reduction in NF-kappaB p65 nuclear translocation at 5 to 10 uM pretreated for 2 hrs followed by LPS-stimulation measured after 12 hrs by DAPI staining based immunofluorescence assay. It counts as cell-based. Summed up: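 Cells at 70% confluence were pretreated with DMSO, given 5 or 10 μM compound for 2 h, then activated with 1 μg/mL LPS for 12 h. Cells were fixed in 4% paraformaldehyde, permeabilized with 0.25% Triton X-100 and blocked with 5% BSA. Staining used P65 antibody (1:1000, 4 °C overnight), AlexaFluor488 secondary (1:500, 1 h) and DAPI for nuclei.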

Data set [6] has the same target. The experiment in a line: Inhibition of IkappaBalpha phosphorylation in LPS-stimulated mouse RAW264.7 cells assessed as reduction in iNOS expression preincubated for 3 hrs followed by LPS-stimulation and measured by Western blot analysis. It counts as cell-based. Summed up: as §1
Data set [7] concerns RAW264.7. The data set is described as follows: Anti-inflammatory activity in mouse RAW264.7 cells assessed as inhibition of LPS-induced IL-6 production preincubated for 3 hrs followed by LPS-stimulation and measured after 24 hrs by ELISA. Type of data set: functional, cell-based. Put shortly:
(§2)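 Cells were pretreated with compound at 2.5, 5 or 10 μM for 3 h, then stimulated with 1 μg/mL LPS for 24 h. IL-1β and IL-6 were quantified in collected supernatants by commercial ELISA kits. Significance was assessed against unstimulated, untreated control.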

For data set [8], the target named is T1, NF-kappa-B inhibitor alpha (Mus musculus). The experiment in a line: Inhibition of LPS-induced IkappaBalpha phosphorylation in mouse RAW264.7 cells at 10 uM preincubated for 3 hrs followed by LPS-stimulation and measured by Western blot analysis. Type of data set: cell-based. Summed up:
as §1

Data set [9] concerns RAW264.7. The experiment in a line: Anti-inflammatory activity in mouse RAW264.7 cells assessed as inhibition of LPS-induced IL1beta production preincubated for 3 hrs followed by LPS-stimulation and measured after 24 hrs by ELISA. It counts as functional, cell-based. Put shortly: as §2

SMILES strings stand for the structures. Active and inactive are the calls of the source. The rule behind the calls is not given here.

Broadly, the IC50 is the concentration that inhibits the measured activity by half. As to `CCCCCC(=O)O[C@H]1[C@@H](C)C[C@]2(OC(C)=O)C(=O)/C(C)=C/[C@@H]3[C@H](CC/C(CO)=C\[C@@H]12)C3(C)C`, the IC50 in data set [1] is > 50 µM; in data set [2], 9.3 µM.

Turning to `CC(=O)OC/C1=C/[C@H]2[C@@H](OC(=O)[C@H](O)c3ccccc3)[C@@H](C)C[C@]2(OC(C)=O)C(=O)/C(C)=C/[C@@H]2[C@H](CC1)C2(C)C`, the IC50 in data set [1] and in data set [2] was > 50 µM throughout.

Turning to `C=C1[C@@H](OC(=O)c2cccnc2)C[C@H]2[C@@H](/C=C(\C)C(=O)[C@@]3(OC(C)=O)C[C@H](C)[C@H](OC(=O)c4ccccc4)[C@@H]3[C@H]1OC(C)=O)C2(C)C`, the IC50 in [1] was > 50 µM; in [2], 2.6 µM.

Take `C=C1[C@@H](OC(=O)c2ccccc2)C[C@H]2[C@@H](/C=C(\C)C(=O)[C@@]3(O)C[C@H](C)[C@H](OC(=O)c4ccccc4)[C@@H]3[C@H]1OC(C)=O)C2(C)C`: the figures for the IC50 in [1] and in data set [2] were > 50 µM and 15.2 µM, respectively.

In the case of `CC(=O)O[C@@H]1[C@H]2[C@@H](OC(=O)Cc3ccccc3)[C@@H](C)C[C@]2(OC(C)=O)C(=O)/C(C)=C/[C@@H]2[C@H](CC[C@]13CO3)C2(C)C`, the IC50 is > 50 µM in [1] and 9.9 µM in data set [2].

With `C=C1CC[C@H]2[C@@H](/C=C(\C)C(=O)[C@@]3(OC(C)=O)C[C@H](C)[C@H](OC(=O)c4ccccc4)[C@@H]3[C@H]1OC(C)=O)C2(C)C`, the IC50 in [1] was > 50 µM; in data set [2], 8.3 µM.

Regarding `CC(=O)OC/C1=C\C[C@H]2[C@@H](/C=C(\C)C(=O)[C@@]3(O)C[C@H](C)[C@H](OC(=O)c4ccccc4)[C@@H]3[C@H]1OC(C)=O)C2(C)C`, the values for the IC50 in [1] and in [2] were > 50 µM and > 100 µM, respectively.

As for `C=C1[C@H](O)C[C@H]2[C@@H](/C=C(\C)C(=O)[C@@]3(OC(C)=O)C[C@H](C)[C@H](OC(=O)c4ccccc4)[C@@H]3[C@H]1OC(C)=O)C2(C)C`, the IC50 in data set [1] was > 50 µM; in data set [2], 5 µM.

On to `C=C1[C@@H](OC(=O)c2ccccc2)C[C@H]2[C@@H](/C=C(\C)C(=O)[C@@]3(OC(C)=O)C[C@H](C)[C@H](OC(=O)c4ccccc4)[C@@H]3[C@H]1OC(C)=O)C2(C)C`, for which the IC50 is > 50 µM in [1] and > 100 µM in data set [2].

As for `C[C@@H]1C[C@H]2[C@@H]3CCC4=CC(=O)C=C[C@]4(C)[C@@]3(F)[C@@H](O)C[C@]2(C)[C@@]1(O)C(=O)CO` [DEXAMETHASONE], the half-maximal inhibitory concentration (IC50) in [2] was 7.9 µM.

With `C=C1[C@H](OC(C)=O)C[C@H]2[C@@H](/C=C(\C)C(=O)[C@@]3(OC(C)=O)C[C@H](C)[C@H](OC(=O)c4ccccc4)[C@@H]3[C@H]1O)C2(C)C`, the IC50 in data set [1] was > 50 µM; in [2], 4 µM.

Take `CC(=O)O[C@]12C[C@H](C)[C@H](OC(=O)/C=C/c3ccccc3)[C@@H]1/C=C(/CO)CC[C@H]1[C@@H](/C=C(\C)C2=O)C1(C)C`: the IC50 in data set [1] is > 50 µM; in data set [2], 26 µM.

Regarding `CC(=O)O[C@]12C[C@H](C)[C@H](OC(=O)Cc3ccccc3)[C@@H]1/C=C(/CO)CC[C@H]1[C@@H](/C=C(\C)C2=O)C1(C)C`, the IC50 in data set [1] is > 50 µM; in data set [2] it was > 100 µM.

Take `CC(=O)OC/C1=C/[C@@H]2[C@@H](O)[C@@H](C)C[C@]2(OC(C)=O)C(=O)/C(C)=C/[C@@H]2[C@H](CC1)C2(C)C`: the concentration for half-maximal inhibition (IC50) in [1] and in [2] was > 50 µM in each case.

Take `CC(=O)O[C@]12C[C@H](C)[C@H](O)[C@@H]1[C@H]1O[C@]1(C)CC[C@H]1[C@H](/C=C(\C)C2=O)C1(C)C`: the results for the IC50 in [1] and in data set [2] were > 50 µM and > 100 µM, respectively.

On to `C=C1CC[C@H]2[C@@H](/C=C(\C)C(=O)[C@@]3(OC(C)=O)C[C@H](C)[C@H](OC(=O)/C=C/c4ccccc4)[C@@H]3[C@H]1O)C2(C)C`, for which, in data set [3], the Activity result is reported as “Toxic”. Further, the inhibition result in data set [4], in [6], in [7] and in data set [9] was “Dose-dependent effect” each time. Further, the values for the IC50 in data set [1] and in data set [2] were > 50 µM and 3 µM, respectively. The inhibition entry in data set [5] and in data set [8] was “Active” throughout.

On to `C=C1CC[C@H]2[C@@H](/C=C(\C)C(=O)[C@@]3(OC(C)=O)C[C@H](C)[C@H](OC(=O)c4cccnc4)[C@@H]3[C@H]1OC(C)=O)C2(C)C`, for which the results for the IC50 in data set [1] and in data set [2] were > 50 µM and 100 µM, respectively.
